Reference: ChEMBL document CHEMBL1153436, “2-Pyridyl P1'-substituted symmetry-based human immunodeficiency virus protease inhibitors (A-792611 and A-790742) with potential for convenient dosing and reduced side effects” (J Med Chem, 2009)

Assays:
[1] = tested on: Human immunodeficiency virus 1; assay: Antiviral activity against wild-type HIV1 pNL4-3 infected in human MT4 cells after 5 days by MTT assay; format: functional, organism-based; conditions: Human immunodeficiency virus 1, MT4, 120 h
[2] = tested on: Human immunodeficiency virus 1; assay: Antiviral activity against wild-type HIV1 pNL4-3 infected in human MT4 cells after 5 days by MTT assay in presence of 50% human serum; format: functional, organism-based; conditions: Human immunodeficiency virus 1, MT4, 120 h
[3] = tested on: Human immunodeficiency virus 1; assay: Antiviral activity against HIV1 bearing protease gene with A17 mutation infected in human MT4 cells after 5 days by MTT assay; format: functional, organism-based; conditions: Human immunodeficiency virus 1, MT4, 120 h
Method in brief: (§1)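 HIV-1 A17 mutant clone carrying protease mutations L10F, V32I, M46I, I47V, Q58E and I84V, generated by in vitro serial passage under LPV/RTV. EC50 was determined in MT-4 cells. Wild-type reference strain was HIV-1 pNL4-3.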

[4] = tested on: Human immunodeficiency virus 1; assay: Fold resistance, ratio of EC50 for HIV1 bearing protease gene with A17 mutation to EC50 for wild-type HIV1 pNL4-3; format: functional; method in brief: as §1
[5] = Half life in Sprague-Dawley rat at 5 mg/kg, iv; format: ADME, organism-based; parameters: dose 5 mg/kg, route intravenous; conditions: in vivo
Method in brief: (§2)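 Male Sprague-Dawley-derived rats (n = 3) dosed iv or by oral gavage with 5 mg/mL solutions in 5% dextrose containing 20% ethanol, 30% propylene glycol and methanesulfonic acid equivalents. Plasma was sampled at 10 time points over 8 h, extracted into ethyl acetate/hexane and analysed by reversed-phase HPLC with internal standard. AUC in µg·h/mL.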

[6] = Clearance in Sprague-Dawley rat at 5 mg/kg, iv; format: ADME, organism-based; parameters: dose 5 mg/kg, route intravenous; conditions: in vivo; method in brief: as §2
[7] = Oral bioavailability in Sprague-Dawley rat at 5 mg/kg; format: ADME, organism-based; conditions: in vivo; method in brief: as §2
[8] = AUC in Sprague-Dawley rat at 5 mg/kg, po; format: ADME, organism-based; parameters: dose 5 mg/kg, route oral; conditions: plasma; method in brief: as §2
[9] = AUC in Sprague-Dawley rat at 5 mg/kg, po in presence of ritonavir; format: ADME, organism-based; parameters: dose 5 mg/kg, route oral; conditions: plasma; method in brief: as §2

COC(=O)N[C@H](C(=O)N[C@@H](Cc1ccc(-c2ccccn2)cc1)C[C@H](O)[C@H](Cc1ccccc1)NC(=O)[C@@H](N1CCN(Cc2cccc(C)c2)C1=O)C(C)(C)C)C(C)(C)C
EC50 [1]: 5 nM | EC50 [2]: 25 nM | EC50 [3]: 41 nM | Ratio EC50 [4]: 8 | half-life [5]: 1.4 h | clearance [6]: 29.3 mL/min/kg | bioavailability [7]: 0.8% | AUC [8]: 20 ng·h/mL | AUC [9]: 2700 ng·h/mL

COC(=O)N[C@H](C(=O)N[C@@H](Cc1ccc(-c2ccccn2)cc1)C[C@H](O)[C@H](Cc1ccccc1)NC(=O)[C@@H](N1CCN(Cc2ccccc2N)C1=O)C(C)(C)C)C(C)(C)C
EC50 [1]: 4 nM | EC50 [2]: 20 nM | EC50 [3]: 21 nM | Ratio EC50 [4]: 5 | half-life [5]: 1.2 h | clearance [6]: 33.2 mL/min/kg | bioavailability [7]: 2.9% | AUC [8]: 80 ng·h/mL | AUC [9]: 1250 ng·h/mL

COC(=O)N[C@H](C(=O)N[C@@H](Cc1ccc(-c2ccccn2)cc1)C[C@H](O)[C@H](Cc1ccccc1)NC(=O)[C@@H](N1CCN(Cc2ccccc2OC)C1=O)C(C)(C)C)C(C)(C)C
EC50 [1]: 4 nM | EC50 [2]: 17 nM | EC50 [3]: 49 nM | Ratio EC50 [4]: 12 | half-life [5]: 1.2 h | clearance [6]: 36 mL/min/kg | bioavailability [7]: 3.1% | AUC [8]: 70 ng·h/mL | AUC [9]: 9380 ng·h/mL

COC(=O)N[C@H](C(=O)N[C@@H](Cc1ccc(-c2ccccn2)cc1)C[C@H](O)[C@H](Cc1ccccc1)NC(=O)[C@@H](N1CCN(Cc2csc(-c3cccnc3)n2)C1=O)C(C)(C)C)C(C)(C)C
EC50 [1]: 8 nM | EC50 [2]: 26 nM | Ratio EC50 [4]: 1 | half-life [5]: 0.7 h | clearance [6]: 34.2 mL/min/kg | bioavailability [7]: 0.8% | AUC [8]: 20 ng·h/mL | AUC [9]: 120 ng·h/mL

COC(=O)N[C@H](C(=O)N[C@H](Cc1ccc(-c2ccccn2)cc1)C[C@H](O)[C@H](Cc1ccccc1)NC(=O)[C@@H](N1CCN(Cc2cccc(C(C)(C)C)n2)C1=O)C(C)(C)C)C(C)(C)C
EC50 [1]: 15 nM | EC50 [2]: 311 nM | EC50 [3]: 151 nM | Ratio EC50 [4]: 10

COC(=O)N[C@H](C(=O)N[C@H](Cc1ccc(-c2ccccn2)cc1)C[C@H](O)[C@H](Cc1ccccc1)NC(=O)[C@@H](N1CCN(Cc2ccnc3ccccc23)C1=O)C(C)(C)C)C(C)(C)C
EC50 [1]: 5 nM | EC50 [2]: 21 nM | EC50 [3]: 8 nM | Ratio EC50 [4]: 2 | half-life [5]: 0.6 h | clearance [6]: 41.7 mL/min/kg | bioavailability [7]: 0% | AUC [9]: 9200 ng·h/mL

COC(=O)N[C@H](C(=O)N[C@@H](Cc1ccc(-c2ccccn2)cc1)C[C@H](O)[C@H](Cc1ccccc1)NC(=O)[C@@H](N1CCN(Cc2cccc(C(C)(C)O)n2)C1=O)C(C)(C)C)C(C)(C)C
EC50 [1]: 6 nM | EC50 [2]: 53 nM | EC50 [3]: 4 nM | half-life [5]: 1 h | clearance [6]: 23.3 mL/min/kg | bioavailability [7]: 5.7% | AUC [8]: 200 ng·h/mL | AUC [9]: 830 ng·h/mL

COC(=O)N[C@H](C(=O)N[C@@H](Cc1ccc(-c2ccccn2)cc1)C[C@H](O)[C@H](Cc1ccccc1)NC(=O)[C@@H](N1CCN(Cc2cccc(F)c2)C1=O)C(C)(C)C)C(C)(C)C
EC50 [1]: 4 nM | EC50 [2]: 28 nM | EC50 [3]: 38 nM | Ratio EC50 [4]: 9

COC(=O)N[C@H](C(=O)N[C@@H](Cc1ccc(-c2ccccn2)cc1)[C@@H](O)C[C@H](Cc1ccccc1)NC(=O)[C@@H](N1CCN(Cc2nc3ccccc3n2C)C1=O)C(C)(C)C)C(C)(C)C
EC50 [1]: 7 nM | EC50 [2]: 82 nM | EC50 [3]: 3 nM | Ratio EC50 [4]: <1

COC(=O)N[C@H](C(=O)N[C@H](Cc1ccc(-c2ccccn2)cc1)C[C@H](O)[C@H](Cc1ccccc1)NC(=O)[C@@H](N1CCN(Cc2nc3ccccc3n2C)C1=O)C(C)(C)C)C(C)(C)C
EC50 [1]: 3 nM | EC50 [2]: 33 nM | EC50 [3]: 20 nM | Ratio EC50 [4]: 7 | half-life [5]: 0.7 h | clearance [6]: 54 mL/min/kg | bioavailability [7]: 0.1% | AUC [9]: 1170 ng·h/mL
